In ChEMBL document CHEMBL1139366, “Non-peptide macrocyclic histone deacetylase inhibitors” (J Med Chem, 2009) one finds EC50 and IC50 data, which are given here for 15 molecules.

Where only a bound is given, the exact number is not on record here.

Assay [1] has as its system DU-145. Kind of assay: Cytotoxicity against human DU145 cells after 72 hrs by trypan blue exclusion assay. In kind it is functional, cell-based. To be noted: DU-145, 72 h. The procedure, abridged: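 DU-145 prostate cancer cells kept in recommended complete medium at 37 °C, 5% CO₂, passaged 24 h before dosing. Compounds taken from 10 mM DMSO stocks and diluted in DMSO plus fresh medium, final DMSO 0.1%; control wells got fresh medium only. Viability read by trypan blue staining after 72 h. EC₅₀ = concentration giving 50% loss of viability, from duplicate of four simultaneous experiments.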

For assay [2], the system named is SK-MES-1. Kind of assay: Cytotoxicity against human SKMES1 cells after 72 hrs by trypan blue exclusion assay. In kind it is functional, cell-based. The note with it: SK-MES-1, 72 h.
A short description of assay [3]: Cytotoxicity against human primary lung fibroblasts after 72 hrs by trypan blue exclusion assay. In kind it is ADME, cell-based. The note with it: Fibroblast.
For assay [4], the target named is Histone deacetylase (HDAC1 and HDAC2) (Homo sapiens, UniProt Q13547+Q92769). Kind of assay: Inhibition of HDAC1/2 from human HeLa cells nuclear extract by cell free fluorimetric assay. In kind it is cell-based.
Assay [5] has as its system HMEC. Kind of assay: Cytotoxicity against HMEC after 72 hrs by trypan blue exclusion assay. In kind it is ADME, cell-based. The note with it: Homo sapiens.
Assay [6] concerns NCI-H69. Kind of assay: Cytotoxicity against human NCI-H69 cells after 72 hrs by trypan blue exclusion assay. To be noted: NCI-H69, 72 h. In kind it is functional, cell-based.
Assay [7] deals with T1, Histone deacetylase 8 (Homo sapiens, UniProt Q9BY41).
T1 sequence (Q9BY41 whole entry): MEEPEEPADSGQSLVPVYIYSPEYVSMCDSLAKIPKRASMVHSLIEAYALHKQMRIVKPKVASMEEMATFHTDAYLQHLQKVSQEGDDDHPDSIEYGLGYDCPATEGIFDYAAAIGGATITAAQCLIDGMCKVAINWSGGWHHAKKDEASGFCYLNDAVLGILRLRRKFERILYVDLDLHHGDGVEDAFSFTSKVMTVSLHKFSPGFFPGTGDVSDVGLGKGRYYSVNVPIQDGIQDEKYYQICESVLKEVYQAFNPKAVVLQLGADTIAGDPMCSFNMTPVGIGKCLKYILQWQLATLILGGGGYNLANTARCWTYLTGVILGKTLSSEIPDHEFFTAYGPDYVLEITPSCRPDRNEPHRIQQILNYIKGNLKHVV
Kind of assay: Inhibition of HDAC8 from human HeLa cells nuclear extract by cell free fluorimetric assay.

For the molecule `CC[C@H]1OC(=O)[C@H](C)[C@@H](O)[C@H](C)[C@@H](O[C@@H]2O[C@H](C)C[C@H](N(C)Cc3ccc(-c4cn(CCCCCC(=O)NO)nn4)cc3)[C@H]2O)[C@](C)(OC)C[C@@H](C)C(=O)[C@H](C)[C@@H](O)[C@]1(C)O`, the EC50 in assay [1] was 3.29 µM; in assay [2], 1.95 µM; in assay [3], more than 10 µM; in assay [5], more than 10 µM; in assay [6], 1.92 µM. In assay [4], the IC50 was 0.0443 µM.

Turning to `CC[C@H]1OC(=O)[C@H](C)[C@@H](O[C@H]2C[C@@](C)(OC)[C@@H](O)[C@H](C)O2)[C@H](C)[C@@H](O[C@@H]2O[C@H](C)C[C@H](N(C)Cc3ccc(-c4cn(CCCCCCCC(=O)NO)nn4)cc3)[C@H]2O)[C@](C)(O)C[C@@H](C)CN(C)[C@H](C)[C@@H](O)[C@]1(C)O`, the EC50 in assay [1] is 5.89 µM; in assay [2], 4.89 µM; in assay [3], more than 10 µM; in assay [5], more than 10 µM; in assay [6], 4.56 µM. In addition, the IC50 in assay [7] came to 7.13 µM; in assay [4] it was 0.0589 µM.

As for `CC[C@H]1OC(=O)[C@H](C)[C@@H](O)[C@H](C)[C@@H](O[C@@H]2O[C@H](C)C[C@H](N(C)Cc3ccc(NC(=O)CCCCCCC(=O)NO)cc3)[C@H]2O)[C@](C)(O)C[C@@H](C)CN(C)[C@H](C)[C@@H](O)[C@]1(C)O` [DESCLASINOSE AZITHROMYCINARYLALKYL HYDROXAMATE], the EC50 in assay [1] was less than 25 µM. The IC50 in assay [4] is 0.1098 µM.

For the molecule `CC[C@H]1OC(=O)[C@H](C)[C@@H](O)[C@H](C)[C@@H](O[C@@H]2O[C@H](C)C[C@H](N(C)Cc3ccc(-c4cn(CCCCCCCC(=O)NO)nn4)cc3)[C@H]2O)[C@](C)(O)C[C@@H](C)CN(C)[C@H](C)[C@@H](O)[C@]1(C)O`, the EC50 in assay [1] is 5.68 µM; in assay [2], 4.67 µM; in assay [3], more than 10 µM; in assay [5], more than 10 µM; in assay [6] it was 3.99 µM. The IC50 in assay [7] amounted to 6.78 µM; in assay [4] it was 0.0724 µM.

Take `CC[C@H]1OC(=O)[C@H](C)[C@@H](O[C@H]2C[C@@](C)(OC)[C@@H](O)[C@H](C)O2)[C@H](C)[C@@H](O[C@@H]2O[C@H](C)C[C@H](N(C)Cc3ccc(-c4cn(CCCCCCCCCC(=O)NO)nn4)cc3)[C@H]2O)[C@](C)(OC)C[C@@H](C)C(=O)[C@H](C)[C@@H](O)[C@]1(C)O`: the IC50 in assay [4] was determined as 0.2234 µM.

As to `O=C(CCCCCCC(=O)Nc1ccccc1)NO` [VORINOSTAT], the EC50 in assay [1] amounted to 2.12 µM.

In assay [1], `CC[C@H]1OC(=O)[C@H](C)[C@@H](O[C@H]2C[C@@](C)(OC)[C@@H](O)[C@H](C)O2)[C@H](C)[C@@H](O[C@@H]2O[C@H](C)C[C@H](N(C)Cc3ccc(NC(=O)CCCCCCC(=O)NO)cc3)[C@H]2O)[C@](C)(O)C[C@@H](C)CN(C)[C@H](C)[C@@H](O)[C@]1(C)O` [AZITHROMYCINARYLALKYLHYDROXAMIC ACID] had an EC50 of more than 25 µM. The molecule further registered an IC50 in assay [4] of 0.1071 µM.

With `CC[C@H]1OC(=O)[C@H](C)[C@@H](O[C@H]2C[C@@](C)(OC)[C@@H](O)[C@H](C)O2)[C@H](C)[C@@H](O[C@@H]2O[C@H](C)C[C@H](N(C)Cc3ccc(-c4cn(CCCCCCCC(=O)NO)nn4)cc3)[C@H]2O)[C@](C)(OC)C[C@@H](C)C(=O)[C@H](C)[C@@H](O)[C@]1(C)O`, the EC50 in assay [1] was 6.97 µM; in assay [2], 4.89 µM; in assay [3], more than 10 µM; in assay [5], more than 10 µM; in assay [6], 5.67 µM. In addition, the IC50 in assay [4] turned out to be 0.0556 µM.

`CC[C@H]1OC(=O)[C@H](C)[C@@H](O[C@H]2C[C@@](C)(OC)[C@@H](O)[C@H](C)O2)[C@H](C)[C@@H](O[C@@H]2O[C@H](C)C[C@H](N(C)Cc3ccc(-c4cn(CCCCCCCCC(=O)NO)nn4)cc3)[C@H]2O)[C@](C)(O)C[C@@H](C)CN(C)[C@H](C)[C@@H](O)[C@]1(C)O`: the EC50 in assay [1] was more than 10 µM; in assay [2], 7.54 µM; in assay [3] it was more than 10 µM; in assay [5], more than 10 µM; in assay [6] it was 8.45 µM. Further, the IC50 turned out to be 11.1 µM in assay [7] and 0.1455 µM in assay [4].

Take `CC[C@H]1OC(=O)[C@H](C)[C@@H](O[C@H]2C[C@@](C)(OC)[C@@H](O)[C@H](C)O2)[C@H](C)[C@@H](O[C@@H]2O[C@H](C)C[C@H](N(C)Cc3ccc(-c4cn(CCCCCC(=O)NO)nn4)cc3)[C@H]2O)[C@](C)(OC)C[C@@H](C)C(=O)[C@H](C)[C@@H](O)[C@]1(C)O`: the EC50 in assay [1] is 2.98 µM; in assay [2] it was 2.15 µM; in assay [3], more than 10 µM; in assay [5], more than 10 µM; in assay [6], 2.67 µM. Moreover, the IC50 in assay [4] was 0.037 µM.

With `CC[C@H]1OC(=O)[C@H](C)[C@@H](O[C@H]2C[C@@](C)(OC)[C@@H](O)[C@H](C)O2)[C@H](C)[C@@H](O[C@@H]2O[C@H](C)C[C@H](N(C)Cc3ccc(-c4cn(CCCCCC(=O)NO)nn4)cc3)[C@H]2O)[C@](C)(O)C[C@@H](C)CN(C)[C@H](C)[C@@H](O)[C@]1(C)O`, the EC50 in assay [1] is 1.45 µM; in assay [2], 1.79 µM; in assay [3], more than 10 µM; in assay [5], more than 10 µM; in assay [6], 1.92 µM. Besides, the IC50 in assay [7] is 4.73 µM; in assay [4] it was 0.0916 µM.

Regarding `CC[C@H]1OC(=O)[C@H](C)[C@@H](O)[C@H](C)[C@@H](O[C@@H]2O[C@H](C)C[C@H](N(C)Cc3ccc(-c4cn(CCCCCCCC(=O)NO)nn4)cc3)[C@H]2O)[C@](C)(OC)C[C@@H](C)C(=O)[C@H](C)[C@@H](O)[C@]1(C)O`, the EC50 was 5.78 µM in assay [1]; 4.45 µM in assay [2]; more than 10 µM in assay [3]; more than 10 µM in assay [5]; 5.09 µM in assay [6]. The molecule also returned an IC50 in assay [4] of 0.123 µM.

In assay [4], `CC[C@H]1OC(=O)[C@H](C)[C@@H](O[C@H]2C[C@@](C)(OC)[C@@H](O)[C@H](C)O2)[C@H](C)[C@@H](O[C@@H]2O[C@H](C)C[C@H](N(C)Cc3ccc(-c4cn(CCCCCCCCCC(=O)NO)nn4)cc3)[C@H]2O)[C@](C)(O)C[C@@H](C)CN(C)[C@H](C)[C@@H](O)[C@]1(C)O` registered an IC50 of 0.2267 µM.

In the case of `CC[C@H]1OC(=O)[C@H](C)[C@@H](O)[C@H](C)[C@@H](O[C@@H]2O[C@H](C)C[C@H](N(C)Cc3ccc(-c4cn(CCCCCC(=O)NO)nn4)cc3)[C@H]2O)[C@](C)(O)C[C@@H](C)CN(C)[C@H](C)[C@@H](O)[C@]1(C)O`, the EC50 in assay [1] was 1.24 µM; in assay [2], 1.68 µM; in assay [3], more than 10 µM; in assay [5], more than 10 µM; in assay [6], 1.77 µM. The IC50 in assay [7] amounted to 3.74 µM; in assay [4] it was 0.0888 µM.

Take `CC[C@H]1OC(=O)[C@H](C)[C@@H](O[C@H]2C[C@@](C)(OC)[C@@H](O)[C@H](C)O2)[C@H](C)[C@@H](O[C@@H]2O[C@H](C)C[C@H](N(C)Cc3ccc(-c4cn(CCCCCCCCC(=O)NO)nn4)cc3)[C@H]2O)[C@](C)(OC)C[C@@H](C)C(=O)[C@H](C)[C@@H](O)[C@]1(C)O`: the EC50 in assay [1] was 8.14 µM; in assay [2] it was 7.12 µM; in assay [3], more than 10 µM; in assay [5], more than 10 µM; in assay [6], 7.29 µM. The IC50 in assay [4] is 0.1698 µM.

As usually defined, the EC50 is the concentration needed to bring the measured effect to its halfway point. A low value points to greater potency. As usually defined, the IC50 is the midpoint of a concentration-inhibition curve. Lower therefore signals greater potency.
